Experimental data as given in ChEMBL document CHEMBL1687745 (Antimicrob Agents Chemother, 2009).
In brackets after ≈: the same amount, converted by molar mass. Activity calls are given as the source filed them. The rule behind the calls is not given here.

Assays:
Bacillus anthracis [1] = test: Antimicrobial activity against Bacillus anthracis Sterne vegetative cells by broth microdilution method; assay type: functional
Bacillus anthracis [2] = test: Antimicrobial activity against Bacillus anthracis Sterne spores by broth microdilution method; assay type: functional
Bacillus subtilis [3] = test: Inhibition of cell wall synthesis in Bacillus subtilis BD54 at 5 X MIC by N-acetyl-D-[1-3H] glucosamine incorporation assay; assay type: functional
Procedure, shortened: (§1)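 Precursors were [methyl-3H]thymidine (DNA), [5-3H]uridine (RNA), L-[4,5-3H]leucine (protein) and N-acetyl-D-[1-3H]glucosamine (cell wall). Samples taken over time, precipitated with equal volume of ice-cold 20% TCA, filtered on glass fibre, and counted. cpm plotted against time.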

Bacillus subtilis [4] = test: Inhibition of DNA synthesis in Bacillus subtilis BD54 at 5 X MIC by [3H]thymidine incorporation assay; assay type: functional, organism-based; procedure, shortened: as §1
Bacillus subtilis [5] = test: Inhibition of RNA synthesis in Bacillus subtilis BD54 at 5 X MIC by [5-3H]uridine incorporation assay; assay type: functional; procedure, shortened: as §1
Bacillus subtilis [6] = test: Inhibition of protein synthesis in Bacillus subtilis BD54 at 5 X MIC by L-[4,5-3H]leucine incorporation assay; assay type: functional, organism-based; procedure, shortened: as §1

SMILES	MIC (Bacillus anthracis [1])	MIC (Bacillus anthracis [2])	further results
C(=C\c1cc2ccc(C3=NCCN3)cc2o1)/c1cc2ccc(C3=NCCN3)cc2[nH]1	19 µg/mL (≈ 48 µM)	4.7 µg/mL (≈ 11.9 µM)	
N=C(N)c1ccc(-c2cc(-c3ccc(C(=N)N)cc3)on2)cc1	> 15 µg/mL	> 15 µg/mL	
C(/C=C/c1cc2cc(C3=NCCN3)ccc2o1)=C\c1cc2cc(C3=NCCN3)ccc2o1	19.8 µg/mL (≈ 46.9 µM)	9.9 µg/mL (≈ 23.4 µM)	
N=C(N)c1ccc2cc(/C=C/c3cc4ccc(C(=N)N)cc4o3)oc2c1	17 µg/mL (≈ 49.4 µM)	8.3 µg/mL (≈ 24.1 µM)	
N=C(N)Nc1ccc(-c2cc3cc(NC(=N)N)ccc3s2)cc1	> 16 µg/mL	15.9 µg/mL (≈ 49 µM)	
N=C(N)c1ccc(-n2nc3ccc(C(=N)N)cc3n2)cc1	> 14 µg/mL	> 14 µg/mL	
C(=C\c1cc2ccc(C3=NCCN3)cc2o1)/c1cc2cc(C3=NCCN3)ccc2[nH]1	> 19 µg/mL	19 µg/mL (≈ 48 µM)	
N=C(N)c1ccc2oc(/C=C/C=C/c3cc4cc(C(=N)N)ccc4o3)cc2c1	18 µg/mL (≈ 48.6 µM)	2.2 µg/mL (≈ 5.94 µM)	
c1cc2cc(-c3cc4ccc(C5=NCCN5)cc4[nH]3)[nH]c2cc1C1=NCCN1	1.1 µg/mL (≈ 2.99 µM)	0.6 µg/mL (≈ 1.63 µM)	
C(/C=C/c1cc2cc(C3=NCCN3)ccc2o1)=C\c1ccc(C2=NCCN2)cc1	18.2 µg/mL (≈ 47.6 µM)	18.2 µg/mL (≈ 47.6 µM)	
C(=C\c1cc2cc(C3=NCCN3)ccc2[nH]1)/c1ccc(C2=NCCN2)cc1	> 17 µg/mL	> 17 µg/mL	
CN[C@H](CC(C)C)C(=O)N[C@H]1C(=O)N[C@@H](CC(N)=O)C(=O)N[C@H]2C(=O)N[C@H]3C(=O)N[C@H](C(=O)N[C@H](C(=O)O)c4cc(O)cc(O)c4-c4cc3ccc4O)[C@H](O)c3ccc(c(Cl)c3)Oc3cc2cc(c3O[C@@H]2O[C@H](CO)[C@@H](O)[C@H](O)[C@H]2O[C@H]2C[C@](C)(N)[C@H](O)[C@H](C)O2)Oc2ccc(cc2Cl)[C@H]1O			inhibition (Bacillus subtilis [3]): Active; inhibition (Bacillus subtilis [4]): Active; inhibition (Bacillus subtilis [5]): Active; inhibition (Bacillus subtilis [6]): Active
O=C(Nc1ccc(C2=NCCN2)cc1)c1cc2ccc(C3=NCCN3)cc2o1	> 18 µg/mL	> 18 µg/mL	
c1cc(-c2cc3cc(C4=NCCN4)ccc3s2)ccc1C1=NCCN1	> 17 µg/mL	> 17 µg/mL	
N=C(N)c1ccc(Oc2ccc(-c3cc4ccc(C(=N)N)cc4[nH]3)cc2)cc1	4 µg/mL (≈ 10.8 µM)	4 µg/mL (≈ 10.8 µM)	
C(=C\c1nc2ccccc2[nH]1)/c1nc2ccccc2[nH]1	> 10 µg/mL	> 10 µg/mL	
Cc1cc2nc(/C=C/c3nc4cc(C)c(C)cc4[nH]3)[nH]c2cc1C	> 13 µg/mL	> 13 µg/mL	
C(=C\c1cc2cc(C3=NCCN3)ccc2o1)/c1cc2cc(C3=NCCN3)ccc2o1	> 19 µg/mL	> 19 µg/mL	
N=C(N)N/N=C/c1ccc2cc(-c3ccc(/C=N/N=C(N)N)cc3)sc2c1	18 µg/mL (≈ 47.6 µM)	4.5 µg/mL (≈ 11.9 µM)	
N=C(N)c1ccc2oc(/C=C/C=C/C=C/c3cc4cc(C(=N)N)ccc4o3)cc2c1	9.4 µg/mL (≈ 23.7 µM)	2.3 µg/mL (≈ 5.8 µM)	
N/C(=N\O)c1ccc2oc(/C=C/c3cc4cc(/C(N)=N/O)ccc4o3)cc2c1	> 23 µg/mL	> 23 µg/mL	
Nc1ccc(C2=Cc3ccc(N)cc3S2(=O)=O)cc1	> 11 µg/mL	> 11 µg/mL	
O=C(Nc1ccc(C2=NCCN2)cc1)c1cc2cc(C3=NCCN3)ccc2o1	> 18 µg/mL	18 µg/mL (≈ 48.2 µM)	
N=C(N)c1ccc(-c2nc3cc(C(=N)N)ccc3[nH]2)cc1	> 14 µg/mL	> 14 µg/mL	
N=C(N)c1ccc2cc(/C=C/c3cc4ccc(C(=N)N)cc4o3)[nH]c2c1	4.2 µg/mL (≈ 12.2 µM)	2.1 µg/mL (≈ 6.12 µM)	
C(=C\c1cc2ccc(C3=NCCN3)cc2[nH]1)/c1ccc(Oc2ccc(C3=NCCN3)cc2)cc1	2.6 µg/mL (≈ 5.81 µM)	2.6 µg/mL (≈ 5.81 µM)	
N=C(N)c1ccc(-c2[nH]c3cc(C(=N)N)ccc3c2N)cc1	> 15 µg/mL	> 15 µg/mL	
C(=C\c1cc2cc(C3=NCCN3)ccc2s1)/c1ccc(C2=NCCN2)cc1	17.8 µg/mL (≈ 47.8 µM)	17.8 µg/mL (≈ 47.8 µM)	
N=C(N)c1ccc(-n2cc3cc(C(=N)N)ccc3n2)cc1	> 14 µg/mL	> 14 µg/mL	
C(=C\c1cc2cc(C3=NCCN3)ccc2o1)/c1ccc(C2=NCCN2)cc1	17.2 µg/mL (≈ 48.3 µM)	17.2 µg/mL (≈ 48.3 µM)	
